Values belong to the molecule of their own block, whether it stands above or below them.
How the values were obtained:
[1] = molecular target: T1, Steroid 17-alpha-hydroxylase/17,20 lyase (Rattus norvegicus, UniProt P11715); test: Inhibition of CYP17 in Sprague-Dawley rat testes microsomes using 17-alpha hydroxyprogesterone as substrate and NADPH as cofactor pretreated for 5 mins followed by substrate and cofactor addition after 60 mins by LC/Ms analysis; parameters: species or system Testis
T1 sequence (P11715 whole entry): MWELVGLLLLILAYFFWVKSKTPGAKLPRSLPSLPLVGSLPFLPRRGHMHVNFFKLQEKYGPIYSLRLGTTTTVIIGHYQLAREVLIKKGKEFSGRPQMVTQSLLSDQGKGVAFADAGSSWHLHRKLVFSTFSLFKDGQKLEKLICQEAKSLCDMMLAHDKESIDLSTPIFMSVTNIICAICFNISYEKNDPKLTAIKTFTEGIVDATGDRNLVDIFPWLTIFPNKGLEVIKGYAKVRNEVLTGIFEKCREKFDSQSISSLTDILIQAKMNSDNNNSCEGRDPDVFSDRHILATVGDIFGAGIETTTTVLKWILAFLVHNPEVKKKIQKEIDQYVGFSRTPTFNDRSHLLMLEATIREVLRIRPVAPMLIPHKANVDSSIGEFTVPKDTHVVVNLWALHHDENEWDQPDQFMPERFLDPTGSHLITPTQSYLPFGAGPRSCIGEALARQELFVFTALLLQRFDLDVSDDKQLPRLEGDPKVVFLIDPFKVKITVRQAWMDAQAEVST
Procedure, shortened: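 Rat testis microsomes from male SD rats weighing 220–250 g, prepared at 4 °C by differential centrifugation (9000 g, then 105,000 g pellet). 2 µg protein in 0.05 M phosphate pH 7.5 preincubated with inhibitor 5 min at 25 °C. Started with 10 µM 17α-hydroxyprogesterone plus 4.2 mM NADPH, 60 min at 25 °C, stopped with methanol. Androstenedione measured by LC/MS; IC50 is the mean of at least three experiments.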

[2] = molecular target: T2, CYP1A2 (Homo sapiens, UniProt P05177); test: Inhibition of human hepatic CYP1A2 at 10 uM relative to control; format: ADME
T2 sequence (P05177 whole entry): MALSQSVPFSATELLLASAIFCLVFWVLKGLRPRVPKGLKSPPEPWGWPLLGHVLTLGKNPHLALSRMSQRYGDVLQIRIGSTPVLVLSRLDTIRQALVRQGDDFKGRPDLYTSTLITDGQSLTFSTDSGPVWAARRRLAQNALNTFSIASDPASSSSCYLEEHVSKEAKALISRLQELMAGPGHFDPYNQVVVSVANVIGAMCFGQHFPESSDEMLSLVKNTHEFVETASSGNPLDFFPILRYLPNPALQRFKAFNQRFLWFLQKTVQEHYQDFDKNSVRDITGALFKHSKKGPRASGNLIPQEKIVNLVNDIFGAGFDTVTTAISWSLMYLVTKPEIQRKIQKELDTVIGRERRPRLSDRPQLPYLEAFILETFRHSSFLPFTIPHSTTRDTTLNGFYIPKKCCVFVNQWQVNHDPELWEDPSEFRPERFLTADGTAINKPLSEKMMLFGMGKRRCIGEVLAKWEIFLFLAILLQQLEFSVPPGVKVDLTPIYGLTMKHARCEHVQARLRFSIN

[3] = molecular target: T3, CYP2D6 (Homo sapiens, UniProt P10635); test: Inhibition of human hepatic CYP2D6 at 10 uM relative to control; format: ADME
[4] = molecular target: T3, CYP2D6; test: Inhibition of human hepatic CYP2D6 at 1 uM relative to control; format: ADME
[5] = molecular target: T4, CYP2C9 (Homo sapiens, UniProt P11712); test: Inhibition of human hepatic CYP2C9 at 10 uM relative to control; format: ADME
[6] = molecular target: T2, CYP1A2; test: Inhibition of human hepatic CYP1A2 at 1 uM relative to control; format: ADME
[7] = molecular target: T5, CYP2C19 (Homo sapiens, UniProt P33261); test: Inhibition of human hepatic CYP2C19 at 1 uM relative to control; format: ADME
[8] = molecular target: T5, CYP2C19; test: Inhibition of human hepatic CYP2C19 at 10 uM relative to control; format: ADME
[9] = molecular target: T4, CYP2C9; test: Inhibition of human hepatic CYP2C9 at 1 uM relative to control; format: ADME
[10] = molecular target: Cytochrome P450 3A4 (Homo sapiens, UniProt P08684); test: Inhibition of human hepatic CYP3A4; format: ADME
[11] = molecular target: T6, Steroid 17-alpha-hydroxylase/17,20 lyase (Homo sapiens, UniProt P05093); test: Inhibition of recombinant human CYP17 expressed in human A549 cell membranes using 17-alpha hydroxyprogesterone as substrate and NADPH as cofactor pretreated for 5 mins followed by substrate and cofactor addition after 60 mins by LC/MS analysis
T6 sequence (P05093 whole entry): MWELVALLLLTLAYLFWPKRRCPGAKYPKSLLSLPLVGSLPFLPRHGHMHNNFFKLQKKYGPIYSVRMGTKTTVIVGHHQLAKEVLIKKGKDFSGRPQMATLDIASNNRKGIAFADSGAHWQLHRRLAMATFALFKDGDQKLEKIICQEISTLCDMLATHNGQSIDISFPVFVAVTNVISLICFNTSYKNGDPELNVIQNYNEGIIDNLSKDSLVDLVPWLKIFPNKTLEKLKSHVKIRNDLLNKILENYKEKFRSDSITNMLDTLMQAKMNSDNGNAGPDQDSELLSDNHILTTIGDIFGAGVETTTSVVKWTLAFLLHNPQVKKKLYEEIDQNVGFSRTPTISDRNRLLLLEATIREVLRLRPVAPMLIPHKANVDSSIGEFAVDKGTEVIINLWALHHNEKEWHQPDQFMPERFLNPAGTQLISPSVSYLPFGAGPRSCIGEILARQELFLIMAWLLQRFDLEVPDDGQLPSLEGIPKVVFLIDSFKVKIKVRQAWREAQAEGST
Procedure, shortened: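 Enzyme source was purified membranes of A549 cells expressing human CYP17 from an adenoviral vector. 2 µg membrane protein in 0.05 M phosphate pH 7.5 with inhibitor, preincubated 5 min at 25 °C. Reaction started with 10 µM 17α-hydroxyprogesterone and 4.2 mM NADPH, run 60 min at 25 °C, methanol stop. Androstenedione quantified by LC/MS; IC50 is the mean of at least three experiments.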

[12] = molecular target: T6, Steroid 17-alpha-hydroxylase/17,20 lyase; test: Potency index, ratio of abiraterone IC50 to compound IC50 for recombinant human CYP17 expressed in human A549 cell membranes; format: cell-based
Procedure, shortened: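 Human CYP17 came from purified membranes of A549 cells expressing the cloned gene through an adenoviral system. 2 µg membrane protein was preincubated with inhibitor in 0.05 M phosphate buffer, pH 7.5, at 25 °C for 5 min. The reaction was started with 10 µM 17α-hydroxyprogesterone and 4.2 mM NADPH, run 60 min at 25 °C and stopped with methanol. Androstenedione was quantified by LC/MS.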

[13] = molecular target: T6, Steroid 17-alpha-hydroxylase/17,20 lyase; test: Residual CYP17 activity in human NCI-H295R cells assessed as testosterone production at 1 uM measured after 72 hrs relative to control
[14] = system: Rattus norvegicus; test: Suppression of serum testosterone levels in po dosed Sprague-Dawley rat administered as single dose measured up to 24 hrs post dose by ELISA; format: functional, organism-based
Procedure, shortened: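 Serum was sampled before dosing and at 2, 4, 8 and 24 h. Testosterone was measured by ELISA and expressed as % of the mean pretreatment value; mean ± SEM, n = 6.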

T5 sequence (P33261 whole entry): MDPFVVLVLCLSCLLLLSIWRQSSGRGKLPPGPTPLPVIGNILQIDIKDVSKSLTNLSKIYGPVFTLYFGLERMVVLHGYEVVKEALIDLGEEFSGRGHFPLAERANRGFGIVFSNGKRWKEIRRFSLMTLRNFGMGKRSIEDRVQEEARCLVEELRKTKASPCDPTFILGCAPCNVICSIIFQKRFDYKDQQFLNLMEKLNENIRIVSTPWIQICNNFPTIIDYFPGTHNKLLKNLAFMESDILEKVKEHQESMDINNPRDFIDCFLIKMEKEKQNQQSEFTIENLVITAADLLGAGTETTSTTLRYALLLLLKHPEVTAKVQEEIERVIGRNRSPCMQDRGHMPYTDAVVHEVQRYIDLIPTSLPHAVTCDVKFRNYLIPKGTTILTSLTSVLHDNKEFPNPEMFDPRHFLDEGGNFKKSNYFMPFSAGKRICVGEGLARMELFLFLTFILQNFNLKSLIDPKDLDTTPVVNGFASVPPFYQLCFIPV
Cytochrome P450 3A4, sequence (P08684 whole entry): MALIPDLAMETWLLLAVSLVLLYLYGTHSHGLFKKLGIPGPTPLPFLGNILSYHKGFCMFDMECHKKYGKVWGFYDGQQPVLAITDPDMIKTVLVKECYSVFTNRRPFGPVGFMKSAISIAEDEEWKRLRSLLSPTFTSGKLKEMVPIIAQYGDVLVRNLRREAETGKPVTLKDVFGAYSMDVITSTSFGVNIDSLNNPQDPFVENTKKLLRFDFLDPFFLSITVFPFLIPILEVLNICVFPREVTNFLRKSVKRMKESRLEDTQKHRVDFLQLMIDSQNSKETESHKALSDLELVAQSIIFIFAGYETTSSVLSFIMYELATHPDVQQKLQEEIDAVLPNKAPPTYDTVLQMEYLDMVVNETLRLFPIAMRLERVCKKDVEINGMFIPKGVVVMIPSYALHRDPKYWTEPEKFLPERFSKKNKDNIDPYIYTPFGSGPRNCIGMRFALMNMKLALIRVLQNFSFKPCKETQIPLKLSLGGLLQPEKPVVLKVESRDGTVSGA
T3 sequence (P10635 whole entry): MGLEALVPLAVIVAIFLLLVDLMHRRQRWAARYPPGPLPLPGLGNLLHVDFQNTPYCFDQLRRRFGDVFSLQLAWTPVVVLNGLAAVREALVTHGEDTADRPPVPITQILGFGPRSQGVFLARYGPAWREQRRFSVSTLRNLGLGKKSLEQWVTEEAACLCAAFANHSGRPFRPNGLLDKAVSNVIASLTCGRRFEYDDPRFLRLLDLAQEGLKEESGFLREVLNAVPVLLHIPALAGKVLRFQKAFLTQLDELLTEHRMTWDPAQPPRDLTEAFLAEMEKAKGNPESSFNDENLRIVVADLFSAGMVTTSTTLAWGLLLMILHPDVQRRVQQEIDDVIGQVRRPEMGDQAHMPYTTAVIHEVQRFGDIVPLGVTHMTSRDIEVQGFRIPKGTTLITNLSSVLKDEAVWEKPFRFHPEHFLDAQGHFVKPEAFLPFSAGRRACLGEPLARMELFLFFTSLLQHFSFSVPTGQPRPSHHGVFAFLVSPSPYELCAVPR
T4 sequence (P11712 whole entry): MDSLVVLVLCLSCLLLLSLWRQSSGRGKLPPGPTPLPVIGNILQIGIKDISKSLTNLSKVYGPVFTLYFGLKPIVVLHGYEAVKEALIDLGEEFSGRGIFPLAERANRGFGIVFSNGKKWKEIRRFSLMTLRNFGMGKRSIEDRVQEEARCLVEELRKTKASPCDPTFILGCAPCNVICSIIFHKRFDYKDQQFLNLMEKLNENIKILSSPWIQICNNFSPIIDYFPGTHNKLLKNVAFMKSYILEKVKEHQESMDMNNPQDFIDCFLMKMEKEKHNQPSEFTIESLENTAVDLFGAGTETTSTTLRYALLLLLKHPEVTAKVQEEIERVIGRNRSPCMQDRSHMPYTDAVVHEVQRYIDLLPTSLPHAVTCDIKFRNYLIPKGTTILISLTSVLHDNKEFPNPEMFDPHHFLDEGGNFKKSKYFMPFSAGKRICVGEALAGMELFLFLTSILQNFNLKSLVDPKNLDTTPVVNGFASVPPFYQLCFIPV

IC50 [1]: 517 nM
SMILES: Brc1ccc2sc3c(c2c1)CCN(Cc1cccnc1)C3

IC50 [1]: > 1000 nM
SMILES: O=C(c1cccnc1)N1CCc2c(sc3ccc(F)cc23)C1

inhibition at 10 µM [2]: 99.4% | inhibition at 10 µM [3]: 49.6% | inhibition at 1 µM [4]: 35.7% | inhibition at 10 µM [5]: 100% | inhibition at 1 µM [6]: 87.9% | inhibition at 1 µM [7]: 91.2% | inhibition at 10 µM [8]: 98.7% | inhibition at 1 µM [9]: 98.5% | IC50 [10]: 685 nM | IC50 [11]: 24.3 nM | IC50 [1]: 29.8 nM
SMILES: Fc1ccc2sc3c(c2c1)CCN(Cc1c[nH]cn1)C3

inhibition at 10 µM [2]: 62.2% | inhibition at 10 µM [3]: 56.8% | inhibition at 1 µM [4]: 12% | inhibition at 10 µM [5]: 21.8% | inhibition at 1 µM [6]: 16.3% | inhibition at 1 µM [7]: 11.7% | inhibition at 10 µM [8]: 65.2% | residual activity at 1 µM [13]: 52% | inhibition at 1 µM [9]: 0% | IC50 [10]: 8560 nM | IC50 [11]: 20.1 nM | IC50 [1]: 15.8 nM
SMILES: Cc1ccncc1CN1CCc2c(sc3ccc(F)cc23)C1
Ratio IC50 [12]: 1.5 | Activity [14]: Dose-dependent effect

IC50 [1]: 121 nM
SMILES: Cc1cncc(CN2CCc3c(sc4ccc(F)cc34)C2)c1

IC50 [1]: > 1000 nM
SMILES: COc1ccc2sc3c(c2c1)CCN(Cc1cccnc1)C3

IC50 [1]: > 1000 nM
SMILES: CC(=O)Nc1ccc2sc3c(c2c1)CCN(Cc1cccnc1)C3

IC50 [1]: 257 nM
SMILES: Cc1ccc2sc3c(c2c1)CCN(Cc1cccnc1)C3

IC50 [1]: 980 nM
SMILES: C=C(C)c1ccncc1CN1CCc2c(sc3ccc(F)cc23)C1

inhibition at 10 µM [2]: 71.2% | inhibition at 10 µM [3]: 18.9% | inhibition at 1 µM [4]: 1.3% | inhibition at 10 µM [5]: 17.5% | inhibition at 1 µM [6]: 25.4% | inhibition at 1 µM [7]: 7.9% | inhibition at 10 µM [8]: 71.6% | inhibition at 1 µM [9]: 0% | IC50 [10]: 5280 nM | IC50 [11]: 23.7 nM | IC50 [1]: 20.9 nM
SMILES: Oc1ccc2sc3c(c2c1)CCN(Cc1cccnc1)C3

IC50 [1]: > 1000 nM
SMILES: Fc1ccc2sc3c(c2c1)CCN(Cc1cnccc1-c1ccccc1)C3

IC50 [1]: 229 nM
SMILES: c1cncc(CN2CCc3c([nH]c4ccccc34)C2)c1

IC50 [1]: > 1000 nM
SMILES: CNC(=O)c1ccc2sc3c(c2c1)CCN(Cc1cccnc1)C3

IC50 [1]: 449 nM
SMILES: Clc1ccc2sc3c(c2c1)CCN(Cc1cccnc1)C3

IC50 [1]: 390 nM
SMILES: Fc1ccc2sc3c(c2c1)CCN(Cc1cncc2ccccc12)C3

IC50 [1]: 75.8 nM
SMILES: Fc1ccc2sc3c(c2c1)CCN(Cc1cnccc1Br)C3

IC50 [1]: 535 nM
SMILES: CC(C)c1ccncc1CN1CCc2c(sc3ccc(F)cc23)C1

inhibition at 10 µM [2]: 71.6% | inhibition at 10 µM [3]: 83.7% | inhibition at 1 µM [4]: 37.5% | inhibition at 10 µM [5]: 53.2% | inhibition at 1 µM [6]: 20.6% | inhibition at 1 µM [7]: 47.3% | inhibition at 10 µM [8]: 92.5% | inhibition at 1 µM [9]: 6.6% | IC50 [10]: 7900 nM | IC50 [11]: 29 nM | IC50 [1]: 28.1 nM
SMILES: Fc1ccc2sc3c(c2c1)CCN(Cc1cccnc1)C3

SMILES: c1cncc(CN2CCc3c(sc4ccccc34)C2)c1
IC50 [1]: 28.1 to 54.9 nM

IC50 [1]: > 1000 nM
SMILES: CC(C)(C)OC(=O)Nc1ccc2sc3c(c2c1)CCN(Cc1cccnc1)C3

inhibition at 10 µM [2]: 92.5% | inhibition at 10 µM [3]: 78.5% | inhibition at 1 µM [4]: 10.4% | inhibition at 10 µM [5]: 82.5% | inhibition at 1 µM [6]: 34% | inhibition at 1 µM [7]: 39.6% | inhibition at 10 µM [8]: 91.6% | residual activity at 1 µM [13]: 74% | inhibition at 1 µM [9]: 31.6% | IC50 [1]: 24.7 nM
SMILES: C[C@]12CC[C@H](O)CC1=CC[C@@H]1[C@@H]2CC[C@]2(C)C(c3cccnc3)=CC[C@@H]12 [ABIRATERONE]

IC50 [1]: 115 nM
SMILES: CC1(C)OB(c2ccc3sc4c(c3c2)CCN(Cc2cccnc2)C4)OC1(C)C

IC50 [1]: 257 nM
SMILES: N#Cc1ccc2sc3c(c2c1)CCN(Cc1cccnc1)C3

IC50 [1]: 80.6 nM
SMILES: Fc1ccc2sc3c(c2c1)CCN(Cc1cncnc1)C3

inhibition at 10 µM [2]: 69.5% | inhibition at 10 µM [3]: 62.5% | inhibition at 1 µM [4]: 50.8% | inhibition at 10 µM [5]: 51.6% | inhibition at 1 µM [6]: 10.6% | inhibition at 1 µM [7]: 5.3% | inhibition at 10 µM [8]: 61.3% | inhibition at 1 µM [9]: 0% | IC50 [10]: 9030 nM | IC50 [11]: 45.4 nM | IC50 [1]: 56.5 nM
SMILES: Fc1cncc(CN2CCc3c(sc4ccc(F)cc34)C2)c1

IC50 [1]: > 1000 nM
SMILES: Fc1ccc2sc3c(c2c1)CCN(Cc1ccncc1)C3

IC50 [1]: 61.1 nM
SMILES: Fc1ccc2sc3c(c2c1)CCN(Cc1cnccc1C1CC1)C3

inhibition at 10 µM [2]: 61.2% | inhibition at 10 µM [3]: 76.1% | inhibition at 1 µM [4]: 21.7% | inhibition at 10 µM [5]: 53.8% | inhibition at 1 µM [6]: 8.7% | inhibition at 1 µM [7]: 0% | inhibition at 10 µM [8]: 84.9% | inhibition at 1 µM [9]: 0% | IC50 [10]: 6530 nM | IC50 [11]: 45 nM | IC50 [1]: 33.9 nM
SMILES: COc1cncc(CN2CCc3c(sc4ccc(F)cc34)C2)c1

— ChEMBL document CHEMBL4024710, “Discovery of novel 1,2,3,4-tetrahydrobenzo[4, 5]thieno[2, 3-c]pyridine derivatives as potent and selective CYP17 inhibitors” (Eur J Med Chem, 2017)
